Assay results: ChEMBL document CHEMBL3414569, “Amino acid modified xanthone derivatives: novel, highly promising membrane-active antimicrobials for multidrug-resistant Gram-positive bacterial infections” (J Med Chem, 2015)
≈ marks a conversion by molar mass, not a printed value. Calls of active or inactive are those of the source.

Key:
Staphylococcus aureus [1] = experiment: Antimicrobial activity against epidemic methicillin resistant Staphylococcus aureus isolates by broth macrodilution method; type: functional
Staphylococcus aureus [2] = experiment: Antimicrobial activity against vancomycin-intermediate sensitive Staphylococcus aureus isolates by broth macrodilution method; type: functional
Streptococcus = experiment: Antimicrobial activity against Streptococcus isolates by broth macrodilution method; type: functional
[3] = Selectivity index, ratio of HC50 for induction of hemolysis in New Zealand white rabbit RBC to MIC for Staphylococcus aureus DM4001
Staphylococcus aureus [4] = experiment: Antimicrobial activity against multidrug resistant Staphylococcus aureus isolates by broth macrodilution method; type: functional
Staphylococcus aureus [5] = experiment: Antimicrobial activity against teicoplanin intermediate resistant Staphylococcus aureus isolates by broth macrodilution method; type: functional
[6] = Selectivity index, ratio of HC50 for induction of hemolysis in New Zealand white rabbit RBC to MIC for Bacillus cereus ATCC 11778
Listeria monocytogenes = experiment: Antimicrobial activity against Listeria monocytogenes isolates by broth macrodilution method; type: functional
[7] = Induction of hemolysis in New Zealand white rabbit RBC after 1 hr; type: cell-based, Oryctolagus cuniculus, Erythrocyte; conditions: New Zealand white, red blood cells (RBC)
Outline: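 Fresh red blood cells isolated from New Zealand white rabbits. Lysis measured over a compound concentration series; HC50 taken as the concentration lysing 50% of RBCs.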

Enterococcus [8] = experiment: Antimicrobial activity against vancomycin-resistant Enterococcus isolates by broth macrodilution method; type: functional
Lipid bilayer [9] = experiment: Induction of vesicle leakage in DOPE/DOPG large unilamellar vesicles assessed as calcein release at 1/16 compound to lipid ratio by fluorescence assay; type: functional
Outline: (§1)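 100 nm LUVs (DOPE/DOPG 75/25 or DOPC) made by film hydration in 80 mM calcein, 50 mM HEPES, 100 mM NaCl, 0.3 mM EDTA, pH 7.4. Then 7 freeze–thaw cycles, 15 extrusions and Sephadex G-50 clean-up. Compound added from DMF (<0.2%) at 50 μM final phospholipid. Fluorescence read at ex 490/em 520 nm for 30 min; 0.1% Triton X-100 set 100% lysis; three independent experiments.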

Staphylococcus aureus [10] = experiment: Antimicrobial activity against Staphylococcus aureus ATCC 29213 infected in mouse cornea infection model assessed as reduction in viable bacterial count at 0.3% solution applied topically 5 times/day dosed 1 day after infection relative to control; type: functional
Outline: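 Mouse cornea given three superficial 1 mm scratches on one eye under ketamine/xylazine, then 10 μL of S. aureus ATCC 29213 suspension (1 × 10^8 CFU/mL in USP phosphate buffer) applied topically. Treated topically 5 times/day from day 1 postinfection; PBS negative control; 4 mice/group killed on days 1, 2 and 3. Corneas homogenized in 0.9% NaCl with 0.25% BSA, plated in duplicate on TSA (48 h, 35 °C); log10 CFU/cornea.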

[11] = Retention time of the compound; type: physicochemical
Outline: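 Reverse-phase HPLC of 20 μL injections of a 10 μg/mL sample at 1 mL/min. Gradient: 5−55% ACN over 5 min, then 55−95% over 15 min.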

Staphylococcus aureus [12] = experiment: Antimicrobial activity against methicillin resistant Staphylococcus aureus DM21455 in presence of 4% BSA by broth macrodilution method; type: functional
Outline: (§2)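 MIC by CLSI broth macrodilution in Mueller Hinton broth, with BSA added to the bacterial suspension at a final 4% w/v. Inoculum was made by direct colony suspension from an 18−20 h tryptic soy agar plate.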

Mus musculus [13] = experiment: Toxicity in C57BL6 mouse eye assessed as effect on corneal clarity at 3 mg/ml applied topically 5 times/day for 4 days by slit lamp biomicroscopy; type: organism-based, Cornea; conditions: in vivo, topical_or_ocular, 96 h
Outline: (§3)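 Three healthy wild-type C57BL6 mice (6−8 weeks) per treatment received 0.5, 1 or 3 mg/mL compound in 10 mM PBS. Applied topically to the eye 5 times/day for 4 days. Corneal clarity checked daily through day 4 by slit-lamp biomicroscopy; histological sections also inspected.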

Lipid bilayer [14] = experiment: Induction of vesicle leakage in DOPE/DOPG large unilamellar vesicles assessed as calcein release at 1/64 compound to lipid ratio by fluorescence assay; type: functional; outline: as §1
Mus musculus [15] = experiment: Toxicity in C57BL6 mouse eye assessed as inflammatory response at 3 mg/ml applied topically 5 times/day for 4 days by slit lamp biomicroscopy; type: organism-based; conditions: in vivo, topical_or_ocular, 96 h; outline: as §3
Enterococcus [16] = experiment: Antimicrobial activity against vancomycin-sensitive Enterococcus isolates by broth macrodilution method; type: functional
Staphylococcus aureus [17] = experiment: Antimicrobial activity against methicillin resistant Staphylococcus aureus DM21455 by broth macrodilution method; type: functional
Outline: (§4)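 Broth macrodilution MIC in Mueller Hinton broth following CLSI guidelines. Inoculum was prepared by direct colony suspension from an 18−20 h tryptic soy agar plate.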

Lipid bilayer [18] = experiment: Induction of vesicle leakage in DOPC large unilamellar vesicles assessed as calcein release at 1/16 compound to lipid ratio by fluorescence assay; type: functional; outline: as §1
Staphylococcus aureus [19] = experiment: Antimicrobial activity against methicillin resistant Staphylococcus aureus DM09809R by broth macrodilution method; type: functional; outline: as §4
Staphylococcus aureus [20] = experiment: Antimicrobial activity against methicillin sensitive Staphylococcus aureus isolates by broth macrodilution method; type: functional
Staphylococcus aureus [21] = experiment: Antimicrobial activity against Staphylococcus aureus DM4001 by broth macrodilution method; type: functional; outline: as §4
Staphylococcus aureus [22] = experiment: Antimicrobial activity against methicillin resistant Staphylococcus aureus DM21455 in absence of 4% BSA by broth macrodilution method; type: functional; outline: as §4
Bacillus cereus = experiment: Antimicrobial activity against Bacillus cereus ATCC 11778 by broth macrodilution method; type: functional
Outline: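 CLSI broth macrodilution in Mueller Hinton broth. Inoculum was made by direct colony suspension from colonies on an 18−20 h tryptic soy agar plate. The value is the MIC.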

Lipid bilayer [23] = experiment: Induction of vesicle leakage in DOPE/DOPG large unilamellar vesicles assessed as calcein release at 1/32 compound to lipid ratio by fluorescence assay; type: functional; outline: as §1
[24] = test system: Staphylococcus epidermidis; experiment: Antimicrobial activity against Staphylococcus epidermidis isolates by broth macrodilution method; type: functional
Staphylococcus aureus [25] = experiment: Antimicrobial activity against methicillin resistant Staphylococcus aureus isolates by broth macrodilution method; type: functional
Corynebacterium jeikeium = experiment: Antimicrobial activity against Corynebacterium jeikeium isolates by broth macrodilution method; type: functional
Staphylococcus aureus [26] = experiment: Antimicrobial activity against Staphylococcus aureus ATCC 29213 by broth macrodilution method; type: functional; outline: as §4
Mus musculus [27] = experiment: Toxicity in C57BL6 mouse eye assessed as induction of toxicity related clinical signs at 3 mg/ml applied topically 5 times/day for 4 days; type: organism-based; conditions: in vivo, topical_or_ocular, 96 h; outline: as §3
[28] = Selectivity index, ratio of HC50 for induction of hemolysis in New Zealand white rabbit RBC to MIC for Staphylococcus aureus DM09809R
Staphylococcus aureus [29] = experiment: Antimicrobial activity against Staphylococcus aureus ATCC 29213 in absence of 4% BSA by broth macrodilution method; type: functional; outline: as §4
[30] = Selectivity index, ratio of HC50 for induction of hemolysis in New Zealand white rabbit RBC to MIC for Staphylococcus aureus DM21455
Staphylococcus aureus [31] = experiment: Antimicrobial activity against Staphylococcus aureus ATCC 29213 in presence of 4% BSA by broth macrodilution method; type: functional; outline: as §2
Lipid bilayer [32] = experiment: Induction of vesicle leakage in DOPC large unilamellar vesicles assessed as calcein release at 1/64 compound to lipid ratio by fluorescence assay
Staphylococcus aureus [33] = experiment: Antimicrobial activity against Staphylococcus aureus ATCC 29213 at 0.5 times MIC measured after 17 passages by multistep passage drug resistance selection study relative to wild type Staphylococcus aureus ATCC 29213 before passage; type: functional
Outline: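 Multipassage selection in S. aureus ATCC29213 across an eight-concentration dilution series. Growth was read after 20−22 h. Bacteria growing at 0.5 × MIC were repassaged into a fresh series, 17 passages in total. Resistance was defined as a more than 4-fold rise over the initial MIC.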

Mus musculus [34] = experiment: Toxicity in C57BL6 mouse eye assessed as effect on wound closure at 3 mg/ml applied topically 5 times/day for 4 days by slit lamp biomicroscopy; type: organism-based; conditions: in vivo, topical_or_ocular, 96 h

**Q.** Which MIC (Staphylococcus aureus [1]) does the source give for COC(=O)C(CCCNC(=N)N)NC(=O)C(CCCNC(=N)N)NC(=O)COc1cc2oc3cc(OCC(=O)NC(CCCNC(=N)N)C(=O)NC(CCCNC(=N)N)C(=O)OC)c(OC)c(CC=C(C)C)c3c(=O)c2c(O)c1CC=C(C)C (stereo not drawn) here?
**A.** 2 µg/mL (≈ 1.7 µM)

**Q.** What about the MIC (Staphylococcus aureus [2]) of the same compound?
**A.** 2 µg/mL (≈ 1.7 µM)

**Q.** What about the MIC (Streptococcus) of the same compound?
**A.** 2 µg/mL (≈ 1.7 µM)

**Q.** What about the Selectivity Index [3] of the same compound?
**A.** 92

**Q.** And the MIC (Staphylococcus aureus [4])?
**A.** 2 µg/mL (≈ 1.7 µM)

**Q.** And the MIC (Staphylococcus aureus [5])?
**A.** 2 µg/mL (≈ 1.7 µM)

**Q.** What about the Selectivity Index [6] of the same compound?
**A.** 92

**Q.** And the MIC (Listeria monocytogenes)?
**A.** 2 µg/mL (≈ 1.7 µM)

**Q.** What about the HC50 at 1 h [7] of the same compound?
**A.** 277 µg/mL

**Q.** What about the MIC (Enterococcus [8]) of the same compound?
**A.** 1 µg/mL (≈ 0.848 µM)

**Q.** What about the Activity (Lipid bilayer [9]) of the same compound?
**A.** 99.2%

**Q.** And the “inhibition (INH)” value (Staphylococcus aureus [10])?
**A.** 99.9%

**Q.** And the Retention_time [11]?
**A.** 6.49 min

**Q.** And the MIC (Staphylococcus aureus [12])?
**A.** 12.5 µg/mL

**Q.** What about the Activity (Mus musculus [13]) of the same compound?
**A.** Non-toxic

**Q.** What about the Activity (Lipid bilayer [14]) of the same compound?
**A.** 24.6%

**Q.** And the Activity (Mus musculus [15])?
**A.** Non-toxic

**Q.** What about the MIC (Enterococcus [16]) of the same compound?
**A.** 2 µg/mL (≈ 1.7 µM)

**Q.** What about the MIC (Staphylococcus aureus [17]) of the same compound?
**A.** 2 µg/mL (≈ 1.7 µM)

**Q.** What about the Activity (Lipid bilayer [18]) of the same compound?
**A.** < 15%

**Q.** And the MIC (Staphylococcus aureus [19])?
**A.** 3 µg/mL (≈ 2.54 µM)

**Q.** What about the MIC (Staphylococcus aureus [20]) of the same compound?
**A.** 2 µg/mL (≈ 1.7 µM)

**Q.** What about the MIC (Staphylococcus aureus [21]) of the same compound?
**A.** 0.5 µg/mL (≈ 0.424 µM)

**Q.** What about the MIC (Staphylococcus aureus [22]) of the same compound?
**A.** 1.56 µg/mL (≈ 1.32 µM)

**Q.** And the MIC (Bacillus cereus)?
**A.** 3 µg/mL (≈ 2.54 µM)

**Q.** What about the Activity (Lipid bilayer [23]) of the same compound?
**A.** 67.9%

**Q.** What about the MIC [24] of the same compound?
**A.** 2 µg/mL (≈ 1.7 µM)

**Q.** And the MIC (Staphylococcus aureus [25])?
**A.** 2 µg/mL (≈ 1.7 µM)

**Q.** What about the MIC (Corynebacterium jeikeium) of the same compound?
**A.** 2 µg/mL (≈ 1.7 µM)

**Q.** What about the MIC (Staphylococcus aureus [26]) of the same compound?
**A.** 2 µg/mL (≈ 1.7 µM)

**Q.** What about the Activity (Mus musculus [27]) of the same compound?
**A.** Non-toxic

**Q.** And the Selectivity Index [28]?
**A.** 92

**Q.** What about the MIC (Staphylococcus aureus [29]) of the same compound?
**A.** 3.12 µg/mL (≈ 2.65 µM)

**Q.** What about the Selectivity Index [30] of the same compound?
**A.** 92

**Q.** And the MIC (Staphylococcus aureus [31])?
**A.** 12.5 µg/mL

**Q.** And the Activity (Lipid bilayer [32])?
**A.** < 15%

**Q.** And the Activity (Staphylococcus aureus [33])?
**A.** Active

**Q.** And the Activity (Mus musculus [34])?
**A.** Non-toxic
